Activity data for 59 compounds are collected here from ChEMBL document CHEMBL4041496, “Natural-Based Indirubins Display Potent Cytotoxicity toward Wild-Type and T315I-Resistant Leukemia Cell Lines” (J Nat Prod, 2016).

The source made the active and inactive calls. How the calls were made is not given here.

The test system of assay [1] is KCL-22. The experiment in a line: Cytotoxicity against human KCL22 cells harboring ABL1 T315I mutant assessed as reduction in cell viability at 1 uM after 48 hrs by MTS assay. The class given is functional, cell-based. A digest of the protocol:
(§1)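 Single-concentration screen: KCL-22 cells, or KCL-22 cells expressing T315I mutant Bcr-Abl, grown in RPMI-1640 with 10% FBS. Cells were seeded at 10 000/well, held overnight at 37 °C in 5% CO2, then exposed to 1 μM compound for 48 h, with DMSO as vehicle control. Viability was read by MTS tetrazolium-to-formazan conversion, absorbance 490 nm, in triplicate.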

The subject of assay [2] is KCL-22. Nature of the assay: Cytotoxicity against human KCL22 cells assessed as reduction in cell viability at 1 uM after 48 hrs by MTS assay. In kind it is functional, cell-based. A digest of the protocol: as §1
(Tetrazolium dyes change colour on reduction, which living cells bring about.)

Turning to `O=C1Nc2c(cccc2C(F)(F)F)/C1=C1/Nc2ccccc2/C1=N\OCCN1CCN(CCO)CC1`, the result in the assay with KCL-22 [1] and in the assay on KCL-22 [2] was inactive.

Regarding `O=C1Nc2c(cccc2C(F)(F)F)/C1=C1/Nc2ccc(-c3nnn[nH]3)cc2C1=O`, the outcome with KCL-22 [1] and in the assay on KCL-22 [2] was inactive.

`COC(=O)c1ccc2c(c1)C(=O)/C(=C1/C(=O)Nc3c1cccc3C(F)(F)F)N2`: the outcome with KCL-22 [1] and with KCL-22 [2] was inactive.

As for `O=C1Nc2c(F)cccc2/C1=C1/Nc2ccccc2C1=O`, the result in the assay on KCL-22 [1] and in the assay with KCL-22 [2] was inactive.

In the case of `COC(=O)c1ccc2c(c1)NC(=C1\C(=O)Nc3c(Br)cccc31)/C2=N/OCCN1CCNCC1`, the result with KCL-22 [1] and with KCL-22 [2] was inactive.

Take `COC(=O)c1ccc2c(c1)C(=N\OCCN1CCNCC1)/C(=C1/C(=O)Nc3c1cccc3C(F)(F)F)N2`: the outcome with KCL-22 [1] and in the assay on KCL-22 [2] was inactive.

In the case of `CN1C(=O)/C(=C2\Nc3ccccc3C2=O)c2cccc(Cl)c21`, the result in the assay on KCL-22 [1] and in the assay on KCL-22 [2] was inactive.

Consider `O=C1Nc2ccccc2/C1=C1/Nc2ccccc2C1=O`, for which the outcome with KCL-22 [1] and with KCL-22 [2] was inactive.

Take `COC(=O)c1ccc2c(c1)NC(=C1\C(=O)Nc3c1cccc3C(F)(F)F)/C2=N/OCCN1CCNCC1`: the outcome with KCL-22 [1] and with KCL-22 [2] was inactive.

With `O=C1Nc2c(Br)cccc2/C1=C1/Nc2ccccc2/C1=N\O`, the result with KCL-22 [1] and in the assay on KCL-22 [2] was inactive.

Regarding `O=C1Nc2c(F)cccc2/C1=C1/Nc2ccccc2/C1=N\O`, the result with KCL-22 [1] and in the assay on KCL-22 [2] was inactive.

As to `CC(=O)O/N=C1/C(=C2/C(=O)Nc3cc(Br)c([N+](=O)[O-])cc32)Nc2ccccc21`, the result with KCL-22 [1] and in the assay on KCL-22 [2] was inactive.

As for `O=C1Nc2c(cccc2C(F)(F)F)/C1=C1/Nc2ccc(C(=O)O)cc2/C1=N\O`, the result with KCL-22 [1] and with KCL-22 [2] was inactive.

With `COC(=O)c1ccc2c(c1)NC(=C1\C(=O)Nc3c(Br)cccc31)/C2=N/O`, the result in the assay with KCL-22 [1] and with KCL-22 [2] was inactive.

For the compound `O=C1Nc2c(cccc2C(F)(F)F)/C1=C1/Nc2ccccc2/C1=N\OCCN1CCNCC1`, the outcome in the assay on KCL-22 [1] and in the assay on KCL-22 [2] was inactive.

For `COC(=O)c1ccc2c(c1)N/C(=C1\C(=O)Nc3c1cccc3C(F)(F)F)C2=O`, the outcome with KCL-22 [1] and in the assay on KCL-22 [2] was inactive.

As to `O=C1Nc2c(Br)cccc2/C1=C1/Nc2ccc(/C=N/O)cc2C1=O`, the outcome in the assay on KCL-22 [1] and in the assay with KCL-22 [2] was inactive.

In the case of `CN1C(=O)/C(=C2\Nc3ccccc3\C2=N/O)c2cccc(Br)c21`, the outcome in the assay with KCL-22 [1] and in the assay with KCL-22 [2] was inactive.

Regarding `O=C1Nc2c(Br)cccc2/C1=C1/Nc2ccc(-c3nnn[nH]3)cc2/C1=N\O`, the result in the assay with KCL-22 [1] and in the assay on KCL-22 [2] was inactive.

With `CCN(CC)CCO/N=C1/C(=C2/C(=O)Nc3c(Br)cccc32)Nc2ccccc21`, the result in the assay with KCL-22 [1] and in the assay on KCL-22 [2] was inactive.

Take `O=C1Nc2c(Cl)cccc2/C1=C1/Nc2ccccc2C1=O`: the result in the assay with KCL-22 [1] and in the assay on KCL-22 [2] was inactive.

`N#Cc1ccc2c(c1)C(=N\O)/C(=C1/C(=O)Nc3c1cccc3C(F)(F)F)N2`: the result in the assay on KCL-22 [1] and with KCL-22 [2] was inactive.

On to `O=C1Nc2c(cccc2C(F)(F)F)/C1=C1/Nc2cc(C(=O)O)ccc2/C1=N\OCCN1CCNCC1`, for which the outcome in the assay with KCL-22 [1] and in the assay with KCL-22 [2] was inactive.

As for `O=C1Nc2c(I)cccc2/C1=C1/Nc2ccccc2C1=O`, the outcome in the assay on KCL-22 [1] and in the assay on KCL-22 [2] was inactive.

Consider `CN1C(=O)/C(=C2\Nc3ccccc3\C2=N/O)c2cccc(I)c21`, for which the outcome in the assay on KCL-22 [1] and in the assay with KCL-22 [2] was inactive.

For the compound `CN1C(=O)/C(=C2\Nc3ccccc3\C2=N/OCCN2CCNCC2)c2cccc(Br)c21`, the result in the assay on KCL-22 [1] and in the assay with KCL-22 [2] was inactive.

On to `O=C1Nc2c(I)cccc2/C1=C1/Nc2ccccc2/C1=N\O`, for which the result in the assay on KCL-22 [1] and in the assay on KCL-22 [2] was inactive.

In the case of `O=C1Nc2c(Br)cccc2/C1=C1/Nc2cc(C(=O)O)ccc2/C1=N\OCCN1CCNCC1`, the result in the assay on KCL-22 [1] and in the assay on KCL-22 [2] was inactive.

Consider `COC(=O)c1ccc2c(c1)C(=N\OCCN1CCNCC1)/C(=C1/C(=O)Nc3c(Br)cccc31)N2`, for which the result in the assay on KCL-22 [1] and in the assay with KCL-22 [2] was inactive.

Regarding `COC(=O)c1ccc2c(c1)C(=N\O)/C(=C1/C(=O)Nc3c1cccc3C(F)(F)F)N2`, the outcome with KCL-22 [1] and in the assay with KCL-22 [2] was inactive.

For the compound `O=C1Nc2c(cccc2C(F)(F)F)/C1=C1/Nc2cc(C(=O)O)ccc2/C1=N\O`, the result in the assay on KCL-22 [1] and in the assay with KCL-22 [2] was inactive.

Turning to `O=C1Nc2cc(Cl)c(Cl)cc2/C1=C1/Nc2ccccc2C1=O`, the outcome in the assay with KCL-22 [1] and in the assay on KCL-22 [2] was inactive.

Take `COC(=O)c1ccc2c(c1)NC(=C1\C(=O)Nc3c1cccc3C(F)(F)F)/C2=N/O`: the result in the assay with KCL-22 [1] and in the assay on KCL-22 [2] was inactive.

In the case of `CN1C(=O)/C(=C2\Nc3ccccc3\C2=N/O)c2cccc(Cl)c21`, the result in the assay with KCL-22 [1] and in the assay with KCL-22 [2] was inactive.

For the compound `COC(=O)c1ccc2c(c1)C(=O)/C(=C1/C(=O)N(C)c3c(Br)cccc31)N2`, the result with KCL-22 [1] and with KCL-22 [2] was inactive.

`O=C1Nc2c(Br)cccc2/C1=C1/Nc2ccccc2C1=O`: the result in the assay with KCL-22 [1] and in the assay with KCL-22 [2] was inactive.

Turning to `CC(=O)O/N=C1/C(=C2/C(=O)Nc3cc(Br)c(C)cc32)Nc2ccccc21`, the result in the assay on KCL-22 [1] and in the assay with KCL-22 [2] was inactive.

Take `O=C1Nc2cc(Br)c([N+](=O)[O-])cc2/C1=C1/Nc2ccccc2C1=O`: the result in the assay on KCL-22 [1] and in the assay on KCL-22 [2] was inactive.

In the case of `COC(=O)c1ccc2c(c1)N/C(=C1\C(=O)Nc3c(Br)cccc31)C2=O`, the result with KCL-22 [1] and with KCL-22 [2] was inactive.

`Nc1cc2c(cc1Br)NC(=O)/C2=C1\Nc2ccccc2\C1=N/O`: the result with KCL-22 [1] and in the assay on KCL-22 [2] was inactive.

With `O=C1Nc2c(cccc2C(F)(F)F)/C1=C1/Nc2ccccc2/C1=N\O`, the outcome with KCL-22 [1] and in the assay on KCL-22 [2] was inactive.

For the compound `O=C1Nc2c(cccc2C(F)(F)F)/C1=C1/Nc2ccc(-c3nnn[nH]3)cc2/C1=N\O`, the outcome in the assay on KCL-22 [1] and with KCL-22 [2] was inactive.

Take `O=C1Nc2c(Br)cccc2/C1=C1/Nc2ccccc2/C1=N\OCCN1CCNCC1`: the outcome in the assay on KCL-22 [1] and in the assay on KCL-22 [2] was inactive.

On to `O=C1Nc2ccccc2/C1=C1/Nc2cc(Br)ccc2/C1=N\O`, for which the result with KCL-22 [1] and with KCL-22 [2] was inactive.

For `COC(=O)c1ccc2c(c1)C(=O)/C(=C1/C(=O)Nc3c(Br)cccc31)N2`, the outcome in the assay with KCL-22 [1] and in the assay with KCL-22 [2] was inactive.

Turning to `O=C1Nc2c(Br)cccc2/C1=C1/Nc2ccc(-c3nnn[nH]3)cc2C1=O`, the outcome with KCL-22 [1] and in the assay with KCL-22 [2] was inactive.

For the compound `COC(=O)c1ccc2c(c1)C(=N\O)/C(=C1/C(=O)Nc3c(Br)cccc31)N2`, the outcome with KCL-22 [1] and with KCL-22 [2] was inactive.

Regarding `CC(=O)O/N=C1/C(=C2/C(=O)N(C(C)=O)c3cc(Br)c([N+](=O)[O-])cc32)Nc2ccccc21`, the result in the assay with KCL-22 [1] and with KCL-22 [2] was inactive.

Turning to `N#Cc1ccc2c(c1)C(=O)/C(=C1/C(=O)Nc3c1cccc3C(F)(F)F)N2`, the result with KCL-22 [1] and in the assay on KCL-22 [2] was inactive.

Regarding `O=C1Nc2cc(Br)c([N+](=O)[O-])cc2/C1=C1/Nc2ccccc2/C1=N\O`, the result in the assay with KCL-22 [1] and with KCL-22 [2] was inactive.

`O=C1Nc2c(Br)cccc2/C1=C1/Nc2cc(C(=O)O)ccc2/C1=N\O`: the outcome with KCL-22 [1] and with KCL-22 [2] was inactive.

As to `Cc1cc2c(cc1Br)NC(=O)/C2=C1\Nc2ccccc2C1=O`, the outcome in the assay on KCL-22 [1] and with KCL-22 [2] was inactive.

Consider `O=C1Nc2c(Br)cccc2/C1=C1/Nc2ccc(C(=O)O)cc2/C1=N\O`, for which the result in the assay with KCL-22 [1] and with KCL-22 [2] was inactive.

On to `O=C1Nc2c(cccc2C(F)(F)F)/C1=C1/Nc2ccccc2C1=O`, for which the outcome in the assay with KCL-22 [1] and with KCL-22 [2] was inactive.

As to `CN1C(=O)/C(=C2\Nc3ccccc3C2=O)c2cccc(I)c21`, the result in the assay on KCL-22 [1] and with KCL-22 [2] was inactive.

Take `O=C1Nc2ccccc2/C1=C1/Nc2ccccc2/C1=N\O`: the result in the assay with KCL-22 [1] and with KCL-22 [2] was inactive.

On to `O=C1Nc2c(Br)cccc2/C1=C1/Nc2ccc(C(=O)O)cc2/C1=N\OCCN1CCNCC1`, for which the result in the assay with KCL-22 [1] and with KCL-22 [2] was inactive.

As to `O=C1Nc2ccccc2/C1=C1/Nc2cc(Br)ccc2C1=O`, the result in the assay on KCL-22 [1] and with KCL-22 [2] was inactive.

With `O=C1Nc2c(cccc2C(F)(F)F)/C1=C1/Nc2ccc(C(=O)O)cc2/C1=N\OCCN1CCNCC1`, the result in the assay with KCL-22 [1] and with KCL-22 [2] was inactive.
